Consider 18 compounds from ChEMBL document CHEMBL3232927 (J Med Chem, 2014).

A short description of series [1]: Retention time of the compound up to by LC/MS analysis. The series is classed as physicochemical. Summed up:
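Reversed-phase LC/MS on a C18 (ODS) column, 5 μm, 4.6 × 150 mm, flow 1 mL/min. Gradient from 56/44 to 98/2 methanol/water containing 15 mM NH4OAc over 15 min, then a final hold.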

The subject of the next series is MDA-MB-231. In words: Cytotoxicity against human MDA-MB-231 cells after 72 hrs by MTT assay. In kind it is functional, cell-based. The settings on record: MDA-MB-231, 72 h. Summed up:
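MDA-MB-231 cells grown in MEM with 10% FBS and 1% pen/strep at 37 °C, seeded at 8000 cells/well in MEM with 5% FBS. 10 mM DMSO stocks were serially diluted in MEM/5% FBS: 1–10 000 nM for PTX-silicates, 0.1–1000 for DTX-silicates. Exposure 72 h, then MTT added and absorbance at 490 nm read at 60 min. IC50 from nonlinear regression of log concentration vs response; median of the IC50 distribution within the 95% confidence interval.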
On the technique in general: Formazan colour is commonly taken as a measure of viable cells.

Series [2] is described as follows: Half life of the compound at C2 position in acetone-d6/D2O/CF3CO2H at 0.01 M by NMR spectroscopy analysis. The series is classed as physicochemical. The method in brief: (§1)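 Silicates dissolved in acetone/water 10:1 (v/v) containing 1% TFA (measured pH 1.2) at ambient temperature. Silicate ester cleavage followed over time by NMR spectroscopy.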
A short description of series [3]: Half life of the compound at C7 position in acetone-d6/D2O/CF3CO2H at 0.01 M by NMR spectroscopy analysis. In kind it is physicochemical. The method in brief: as §1

Broadly, the IC50 is the concentration that gives 50% inhibition. With `CCO[Si](OCC)(OCC)O[C@@H](C(=O)O[C@H]1C[C@@]2(O)[C@@H](OC(=O)c3ccccc3)[C@@H]3[C@]4(OC(C)=O)CO[C@@H]4C[C@H](O)[C@@]3(C)C(=O)[C@H](OC(C)=O)C(=C1C)C2(C)C)[C@@H](NC(=O)c1ccccc1)c1ccccc1`, the Retention_time in series [1] was 13.8 min. In the series on MDA-MB-231, the midpoint of inhibition, the IC50, lay at 8.3 nM. In series [2], this compound showed a t1/2 of 0.0617 h.

As to `CCCCCCCCO[Si](OCCCCCCCC)(OCCCCCCCC)O[C@@H](C(=O)O[C@H]1C[C@@]2(O)[C@@H](OC(=O)c3ccccc3)[C@@H]3[C@]4(OC(C)=O)CO[C@@H]4C[C@H](O)[C@@]3(C)C(=O)[C@H](OC(C)=O)C(=C1C)C2(C)C)[C@@H](NC(=O)c1ccccc1)c1ccccc1`, in series [1], the Retention_time was 22.1 min. In the series on MDA-MB-231, this compound yielded an IC50 of 7 nM. Also, in series [2], the t1/2 stood at 0.2 h.

`CC(=O)O[C@H]1C(=O)[C@@]2(C)[C@H]([C@H](OC(=O)c3ccccc3)[C@]3(O)C[C@H](OC(=O)[C@H](O[Si](OC(C)C)(OC(C)C)OC(C)C)[C@@H](NC(=O)c4ccccc4)c4ccccc4)C(C)=C1C3(C)C)[C@]1(OC(C)=O)CO[C@@H]1C[C@@H]2O` showed a Retention_time in series [1] of 15.4 min. In the series with MDA-MB-231, it took 4.2 nM to reach half-maximal inhibition (IC50). In series [2], this compound came in with a t1/2 of 2 h.

Compound `CC(=O)O[C@H]1C(=O)[C@@]2(C)[C@H]([C@H](OC(=O)c3ccccc3)[C@]3(O)C[C@H](OC(=O)[C@H](O[Si](OC4CC(C)CCC4C(C)C)(OC4CC(C)CCC4C(C)C)OC4CC(C)CCC4C(C)C)[C@@H](NC(=O)c4ccccc4)c4ccccc4)C(C)=C1C3(C)C)[C@]1(OC(C)=O)CO[C@@H]1C[C@@H]2O` (stereo partly specified) gave a Retention_time in series [1] of 24.5 min. Besides, in the series on MDA-MB-231, the half-inhibitory concentration (IC50) was found to be 590 nM. The compound further registered a t1/2 in series [2] of 1150 h.

In series [1], `CCO[Si](O[C@@H](C(=O)O[C@H]1C[C@@]2(O)[C@@H](OC(=O)c3ccccc3)[C@@H]3[C@]4(OC(C)=O)CO[C@@H]4C[C@H](O)[C@@]3(C)C(=O)[C@H](OC(C)=O)C(=C1C)C2(C)C)[C@@H](NC(=O)c1ccccc1)c1ccccc1)(OC(C)(C)C)OC(C)(C)C` showed a Retention_time of 16.1 min. Moreover, the 50% inhibitory concentration (IC50) in the series with MDA-MB-231 is 260 nM. In addition, the t1/2 in series [2] turned out to be 200 h.

The compound `CC[Si](CC)(CC)O[C@@H](C(=O)O[C@H]1C[C@@]2(O)[C@@H](OC(=O)c3ccccc3)[C@@H]3[C@]4(OC(C)=O)CO[C@@H]4C[C@H](O)[C@@]3(C)C(=O)[C@H](OC(C)=O)C(=C1C)C2(C)C)[C@@H](NC(=O)c1ccccc1)c1ccccc1` showed a Retention_time in series [1] of 15.4 min. The compound further displayed an IC50 in the series on MDA-MB-231 of 220 nM.

`CCO[Si](OCC)(OCC)O[C@H]1C[C@H]2OC[C@@]2(OC(C)=O)[C@H]2[C@H](OC(=O)c3ccccc3)[C@]3(O)C[C@H](OC(=O)[C@H](O[Si](OCC)(OCC)OCC)[C@@H](NC(=O)c4ccccc4)c4ccccc4)C(C)=C([C@@H](OC(C)=O)C(=O)[C@]12C)C3(C)C` displayed a Retention_time in series [1] of 16.6 min. Further, it took 12 nM to reach half-maximal inhibition in the series with MDA-MB-231 (IC50). Also, the t1/2 worked out at 0.0767 h in series [2] and 0.55 h in series [3].

For the compound `CCCCCCCCO[Si](OCCCCCCCC)(OCCCCCCCC)O[C@H]1C[C@H]2OC[C@@]2(OC(C)=O)[C@H]2[C@H](OC(=O)c3ccccc3)[C@]3(O)C[C@H](OC(=O)[C@H](O[Si](OCCCCCCCC)(OCCCCCCCC)OCCCCCCCC)[C@@H](NC(=O)c4ccccc4)c4ccccc4)C(C)=C([C@@H](OC(C)=O)C(=O)[C@]12C)C3(C)C`, the IC50 with MDA-MB-231 turned out to be 280 nM. The t1/2 in series [2] is 0.3 h; in series [3], 3.33 h.

Compound `CC(=O)O[C@H]1C(=O)[C@]2(C)[C@@H](O[Si](OC(C)C)(OC(C)C)OC(C)C)C[C@H]3OC[C@@]3(OC(C)=O)[C@H]2[C@H](OC(=O)c2ccccc2)[C@]2(O)C[C@H](OC(=O)[C@H](O[Si](OC(C)C)(OC(C)C)OC(C)C)[C@@H](NC(=O)c3ccccc3)c3ccccc3)C(C)=C1C2(C)C` had a Retention_time in series [1] of 18.9 min. Besides, 1600 nM corresponded to half-maximal inhibition in the series with MDA-MB-231 (IC50). For the same compound, the results for the t1/2 in series [2] and in series [3] were 2.17 h and 25 h, respectively.

As to `CCO[Si](OCC)(OCC)O[C@H]1C[C@H]2OC[C@@]2(OC(C)=O)[C@H]2[C@H](OC(=O)c3ccccc3)[C@]3(O)C[C@H](OC(=O)[C@H](O)[C@@H](NC(=O)c4ccccc4)c4ccccc4)C(C)=C([C@@H](OC(C)=O)C(=O)[C@]12C)C3(C)C`, the Retention_time in series [1] is listed as 14.6 min. In the series with MDA-MB-231, this compound gave an IC50 of 18 nM. Also, the t1/2 in series [3] came to 0.5 h.

In series [1], `CCCCCCCCO[Si](OCCCCCCCC)(OCCCCCCCC)O[C@H]1C[C@H]2OC[C@@]2(OC(C)=O)[C@H]2[C@H](OC(=O)c3ccccc3)[C@]3(O)C[C@H](OC(=O)[C@H](O)[C@@H](NC(=O)c4ccccc4)c4ccccc4)C(C)=C([C@@H](OC(C)=O)C(=O)[C@]12C)C3(C)C` registered a Retention_time of 24.6 min. Also, 290 nM corresponded to half-maximal inhibition in the series with MDA-MB-231 (IC50). Further, the t1/2 in series [3] was determined as 2.5 h.

For the compound `CC(=O)O[C@H]1C(=O)[C@]2(C)[C@@H](O[Si](OC(C)C)(OC(C)C)OC(C)C)C[C@H]3OC[C@@]3(OC(C)=O)[C@H]2[C@H](OC(=O)c2ccccc2)[C@]2(O)C[C@H](OC(=O)[C@H](O)[C@@H](NC(=O)c3ccccc3)c3ccccc3)C(C)=C1C2(C)C`, the Retention_time in series [1] came out at 16.4 min. Moreover, the midpoint of inhibition with MDA-MB-231, the IC50, lay at 260 nM. The t1/2 in series [3] came out at 28.33 h.

Regarding `CCO[Si](OCC)(OCC)O[C@@H](C(=O)O[C@H]1C[C@@]2(O)[C@@H](OC(=O)c3ccccc3)[C@@H]3[C@]4(OC(C)=O)CO[C@@H]4C[C@H](O)[C@@]3(C)C(=O)[C@H](O)C(=C1C)C2(C)C)[C@@H](NC(=O)OC(C)(C)C)c1ccccc1`, the Retention_time in series [1] is listed as 14.1 min. Also, the half-inhibitory concentration (IC50) in the series on MDA-MB-231 worked out at 2.5 nM. In series [2], the t1/2 worked out at 0.183 h.

`CC(=O)O[C@@]12CO[C@@H]1C[C@H](O)[C@@]1(C)C(=O)[C@H](O)C3=C(C)[C@@H](OC(=O)[C@H](O[Si](OC(C)C)(OC(C)C)OC(C)C)[C@@H](NC(=O)OC(C)(C)C)c4ccccc4)C[C@@](O)([C@@H](OC(=O)c4ccccc4)[C@H]21)C3(C)C` displayed a Retention_time in series [1] of 15.9 min. Also, in the series with MDA-MB-231, half-maximal inhibition (IC50) was put at 0.2 nM. In series [2], this compound registered a t1/2 of 4.33 h.

Compound `CCO[Si](O[C@@H](C(=O)O[C@H]1C[C@@]2(O)[C@@H](OC(=O)c3ccccc3)[C@@H]3[C@]4(OC(C)=O)CO[C@@H]4C[C@H](O)[C@@]3(C)C(=O)[C@H](O)C(=C1C)C2(C)C)[C@@H](NC(=O)OC(C)(C)C)c1ccccc1)(OC(C)(C)C)OC(C)(C)C` showed a Retention_time in series [1] of 16.4 min. This compound registered an IC50 with MDA-MB-231 of 430 nM. The compound further gave a t1/2 in series [2] of 226.67 h.

Regarding `CC(=O)O[C@H]1C(=O)[C@@]2(C)[C@H]([C@H](OC(=O)c3ccccc3)[C@]3(O)C[C@H](OC(=O)[C@H](O[Si](OC(C)=O)(OC(C)(C)C)OC(C)(C)C)[C@@H](NC(=O)c4ccccc4)c4ccccc4)C(C)=C1C3(C)C)[C@]1(OC(C)=O)CO[C@@H]1C[C@@H]2O`, the t1/2 in series [2] was determined as 0.583 h.

Take `CC(=O)O[C@@]12CO[C@@H]1C[C@H](O)[C@@]1(C)C(=O)[C@H](O)C3=C(C)[C@@H](OC(=O)[C@H](O)[C@@H](NC(=O)OC(C)(C)C)c4ccccc4)C[C@@](O)([C@@H](OC(=O)c4ccccc4)[C@H]21)C3(C)C.O.O.O` [DOCETAXEL]: the Retention_time in series [1] is reported as 10.9 min. Moreover, in the series with MDA-MB-231, the IC50 was 1 nM.

`CC(=O)O[C@H]1C(=O)[C@@]2(C)[C@H]([C@H](OC(=O)c3ccccc3)[C@]3(O)C[C@H](OC(=O)[C@H](O)[C@@H](NC(=O)c4ccccc4)c4ccccc4)C(C)=C1C3(C)C)[C@]1(OC(C)=O)CO[C@@H]1C[C@@H]2O` [PACLITAXEL] returned a Retention_time in series [1] of 10.5 min. Further, in the series with MDA-MB-231, the midpoint of inhibition, the IC50, lay at 5.6 nM.
